Test results: ChEMBL document CHEMBL4706482, “Structural optimization of aminopyrimidine-based CXCR4 antagonists” (Eur J Med Chem, 2020)
The source made the active and inactive calls. The rule behind the calls is not given here.

Columns and labels:
[1] = target: T1, C-X-C chemokine receptor type 4 (Homo sapiens, UniProt P61073); assay: Antagonist activity at CXCR4 in human HPBALL cells assessed as inhibition of APC-conjugate clone 12G5 antibody signal incubated for 3 hrs by flow cytometric analysis; format: cell-based
Target sequence in this assay (P61073 whole entry): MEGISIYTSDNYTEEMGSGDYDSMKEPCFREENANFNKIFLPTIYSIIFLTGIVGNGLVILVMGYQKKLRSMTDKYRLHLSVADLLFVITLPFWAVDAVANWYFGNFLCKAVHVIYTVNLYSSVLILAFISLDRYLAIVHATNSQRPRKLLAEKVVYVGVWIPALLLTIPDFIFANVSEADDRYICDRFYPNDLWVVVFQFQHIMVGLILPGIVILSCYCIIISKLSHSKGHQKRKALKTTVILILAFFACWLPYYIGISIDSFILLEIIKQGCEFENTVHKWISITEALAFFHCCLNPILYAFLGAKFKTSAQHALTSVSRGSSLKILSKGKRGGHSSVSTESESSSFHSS

[2] = target: T1, C-X-C chemokine receptor type 4; assay: Antagonist activity at CXCR4 in human CD4-positive T cells assessed as inhibition of CXCL12-induced calcium signal incubated for 20 mins by FLIPR assay; format: functional, cell-based, CD4+ve Th
Target sequence in this assay (P61073 whole entry): as above

[3] = Intrinsic clearance in rat liver microsomes at 1 uM preincubated for 10 mins followed by NADPH addition and measured up to 60 mins by LC-MS/MS analysis; format: ADME, Microsome; conditions: time <=70 min, read-out: CLH
[4] = test system: Hepa1-6; assay: Cytotoxicity against […] cells assessed as reduction in cell viability up to 1000 nM by CellTiter-Glo assay; format: functional, cell-based; conditions: dose nM <=1000
[5] = target: T1, C-X-C chemokine receptor type 4; assay: Antagonist activity at CXCR4 in human MDA-MB-231 cells assessed as inhibition of CXCL12-mediated chemotaxis at 100 nM after 22 hrs by transwell assay; conditions: filed as antagonist
Target sequence in this assay (P61073 whole entry, looked up): as the sequence (P61073 whole entry) above

[6] = Protein binding in rat plasma; format: ADME, cell-free; conditions: read-out: PPB (converted)
[7] = Apparent permeability across apical to basal side in human Caco2 cells at 10 uM after 90 mins by LC-MS/MS analysis; format: ADME, cell-based; conditions: Caco-2
How it was run: (§1)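 Caco-2 cells grown 21–28 days on polycarbonate inserts. TEER and Lucifer Yellow checked before and after the assay. Compound at 10 µM in HBSS with 25 mM HEPES, pH 7.4, tested A-B and B-A, 37 °C for 90 min. Samples quantified by LC-MS/MS against a standard curve.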

[8] = Half life in rat liver microsomes at 1 uM preincubated for 10 mins followed by NADPH addition and measured up to 60 mins by LC-MS/MS analysis; format: ADME, Microsome; conditions: time <=70 min
[9] = target: T2, C-C chemokine receptor type 6 (Homo sapiens) (UniProt P51684); assay: Antagonist activity at CCR6 in human CD4-positive cells assessed as inhibition of CCL20-induced calcium signal up to 10000 nM by FLIPR assay; format: functional, cell-based; conditions: CD4+ve Th, dose nM <=10000
T2 sequence (whole entry): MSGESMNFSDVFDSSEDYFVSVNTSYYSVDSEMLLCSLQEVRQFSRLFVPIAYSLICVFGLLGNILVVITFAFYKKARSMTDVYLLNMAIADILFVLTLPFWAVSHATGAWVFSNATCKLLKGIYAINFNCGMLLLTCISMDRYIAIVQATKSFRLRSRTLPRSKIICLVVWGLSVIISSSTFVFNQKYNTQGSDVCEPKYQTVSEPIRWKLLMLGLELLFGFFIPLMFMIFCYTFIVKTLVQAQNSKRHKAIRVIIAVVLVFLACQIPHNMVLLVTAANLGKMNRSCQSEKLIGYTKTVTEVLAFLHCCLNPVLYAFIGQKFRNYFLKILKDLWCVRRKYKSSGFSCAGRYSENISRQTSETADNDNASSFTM
How it was run: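 Cryopreserved activated human CD4+ CCR6-enriched T cells at 2.5×10^6/mL in HBSS/20 mM HEPES/0.005% P-104, loaded with Calcium 4 dye. Compound final 10 µM to 0.035 nM in 0.5% DMSO, followed by CCL20 stimulation. Calcium flux read on FLIPR Tetra. % effect taken relative to on-plate controls; IC50 from a four-parameter logistic fit.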

[10] = test system: L929; assay: Cytotoxicity against mouse L929 cells assessed as reduction in cell viability up to 1000 nM by CellTiter-Glo assay; format: cell-based
[11] = target: Voltage-gated inwardly rectifying potassium channel KCNH2 (Homo sapiens, UniProt Q12809); assay: Inhibition of human ERG stably expressed in CHO cells after 4 mins; format: cell-based
How it was run: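 hERG-expressing CHO cells on automated QPatch. Holding potential -80 mV, 500 ms step to +20 mV, tail current measured at -50 mV, pulses every 20 s. External solution 4 mM K⁺, 1 mM Mg²⁺, 2 mM Ca²⁺. Effect quantified 4 min after compound application.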

[12] = Efflux ratio in across basolateral to apical side over apical to basolateral side in human Caco2 cells at 10 uM after 90 mins by LC-MS/MS analysis; format: ADME, cell-based; conditions: Caco-2; how it was run: as §1
[13] = Protein binding in mouse plasma; format: ADME, cell-free; conditions: read-out: PPB (converted)
[14] = Protein binding in human plasma; format: ADME, cell-free; conditions: read-out: PPB
[15] = target: CYP3A4 (Homo sapiens, UniProt P08684); assay: Inhibition of CYP3A4 in human liver microsomes using midazolam as substrate at 10 uM preincubated for 10 mins followed by NADPH addition and measured after 10 mins by LC-MS/MS analysis relative to control; format: ADME; conditions: probe midazolam, time 20 min
How it was run: (§2)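 Human liver microsomes 0.2 mg/mL in 100 mM phosphate, pH 7.4, compound 10 µM, probe substrate midazolam 1 µM (CYP3A4) or dextromethorphan 5 µM (CYP2D6). After a 10 min preincubation, reaction started with 1 mM NADPH, 37 °C for 10 min, then stopped with cold acetonitrile. Metabolites quantified by LC-MS/MS. Triplicate incubations.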

[16] = test system: MDA-MB-231; assay: Cytotoxicity against human MDA-MB-231 cells assessed as reduction in cell viability up to 1000 nM by CellTiter-Glo assay; format: functional, cell-based; conditions: dose nM <=1000
How it was run: (§3)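 Cell viability measured with CellTiter-Glo ATP luminescence at compound concentrations up to 1000 nM.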

[17] = target: CYP2D6 (Homo sapiens, UniProt P10635); assay: Inhibition of CYP2D6 in human liver microsomes using dextromethorphan as substrate at 10 uM preincubated for 10 mins followed by NADPH addition and measured after 10 mins by LC-MS/MS analysis relative to control; format: ADME; conditions: probe dextromethorphan, time 20 min; how it was run: as §2
[18] = target: T3, C-X-C chemokine receptor type 1 (Homo sapiens) (UniProt P25024); assay: Antagonist activity at CXCR1 (unknown origin) stably expressed in HEK293 cells assessed as reduction in IL-8-induced intracellular calcium change up to 10000 nM incubated for 15 mins followed by IL-8-stimulation and measured after 15 mins by cAMP-d2/Eu-Anti-cAM based fluorescence assay; format: functional, cell-based; conditions: dose nM <=10000, time 30.0 min, in the assay text read “intracellular cAMP change” for “intracellular calcium change”
T3 sequence (whole entry): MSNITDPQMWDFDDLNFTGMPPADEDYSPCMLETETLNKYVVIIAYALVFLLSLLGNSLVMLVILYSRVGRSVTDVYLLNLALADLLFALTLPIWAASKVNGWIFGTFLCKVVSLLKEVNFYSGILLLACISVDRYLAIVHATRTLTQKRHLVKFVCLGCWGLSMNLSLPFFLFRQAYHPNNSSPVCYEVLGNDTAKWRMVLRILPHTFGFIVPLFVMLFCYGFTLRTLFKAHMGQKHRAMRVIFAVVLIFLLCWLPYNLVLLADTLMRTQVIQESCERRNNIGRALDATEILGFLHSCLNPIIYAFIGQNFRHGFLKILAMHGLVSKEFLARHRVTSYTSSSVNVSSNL
How it was run: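 HEK293 cells overexpressing CXCR1, trypsin-dissociated, 2000 cells/well. Compound in a 10-point 4-fold series, 15 min at rt, then forskolin 4.4 µM plus IL-8 100 nM (in the added solution) for 15 min at rt. cAMP measured with cAMP-d2/Eu-anti-cAMP HTRF, 60 min at rt, read at 665/615 nm.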

[19] = test system: MEF; assay: Cytotoxicity against MEF cells assessed as reduction in cell viability up to 1000 nM by CellTiter-Glo assay; format: cell-based; conditions: mouse; how it was run: as §3

Voltage-gated inwardly rectifying potassium channel KCNH2, sequence (Q12809 whole entry): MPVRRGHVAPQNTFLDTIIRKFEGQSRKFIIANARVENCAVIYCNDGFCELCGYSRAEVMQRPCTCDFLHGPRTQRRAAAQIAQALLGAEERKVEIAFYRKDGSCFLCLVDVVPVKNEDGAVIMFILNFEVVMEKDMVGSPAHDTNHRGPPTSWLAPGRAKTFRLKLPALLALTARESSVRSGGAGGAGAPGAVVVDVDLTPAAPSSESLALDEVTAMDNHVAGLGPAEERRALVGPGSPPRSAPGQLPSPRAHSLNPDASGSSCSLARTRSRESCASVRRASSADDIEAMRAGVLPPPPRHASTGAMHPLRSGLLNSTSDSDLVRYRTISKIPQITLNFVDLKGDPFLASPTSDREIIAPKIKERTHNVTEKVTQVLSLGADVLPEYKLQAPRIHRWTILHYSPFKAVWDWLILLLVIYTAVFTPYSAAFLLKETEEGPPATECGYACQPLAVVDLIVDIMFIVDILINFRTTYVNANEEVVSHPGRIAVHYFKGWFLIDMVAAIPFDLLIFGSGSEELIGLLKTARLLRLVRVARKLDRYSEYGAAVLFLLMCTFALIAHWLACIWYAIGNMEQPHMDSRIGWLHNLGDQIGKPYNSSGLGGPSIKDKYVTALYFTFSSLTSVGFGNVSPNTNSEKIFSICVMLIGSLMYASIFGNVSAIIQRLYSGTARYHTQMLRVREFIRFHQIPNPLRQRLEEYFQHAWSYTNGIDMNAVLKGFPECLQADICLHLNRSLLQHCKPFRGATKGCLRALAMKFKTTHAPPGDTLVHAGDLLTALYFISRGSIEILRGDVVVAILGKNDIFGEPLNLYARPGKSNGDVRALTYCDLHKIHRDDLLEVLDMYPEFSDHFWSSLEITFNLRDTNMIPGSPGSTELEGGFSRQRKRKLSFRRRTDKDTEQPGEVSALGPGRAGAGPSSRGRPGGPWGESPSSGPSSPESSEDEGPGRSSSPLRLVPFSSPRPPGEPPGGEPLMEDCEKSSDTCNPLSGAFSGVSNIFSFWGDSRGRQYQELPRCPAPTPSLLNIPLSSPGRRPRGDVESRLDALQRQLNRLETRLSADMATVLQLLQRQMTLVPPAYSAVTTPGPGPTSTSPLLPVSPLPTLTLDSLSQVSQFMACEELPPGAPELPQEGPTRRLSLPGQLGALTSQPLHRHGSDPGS
CYP3A4, sequence (P08684 whole entry): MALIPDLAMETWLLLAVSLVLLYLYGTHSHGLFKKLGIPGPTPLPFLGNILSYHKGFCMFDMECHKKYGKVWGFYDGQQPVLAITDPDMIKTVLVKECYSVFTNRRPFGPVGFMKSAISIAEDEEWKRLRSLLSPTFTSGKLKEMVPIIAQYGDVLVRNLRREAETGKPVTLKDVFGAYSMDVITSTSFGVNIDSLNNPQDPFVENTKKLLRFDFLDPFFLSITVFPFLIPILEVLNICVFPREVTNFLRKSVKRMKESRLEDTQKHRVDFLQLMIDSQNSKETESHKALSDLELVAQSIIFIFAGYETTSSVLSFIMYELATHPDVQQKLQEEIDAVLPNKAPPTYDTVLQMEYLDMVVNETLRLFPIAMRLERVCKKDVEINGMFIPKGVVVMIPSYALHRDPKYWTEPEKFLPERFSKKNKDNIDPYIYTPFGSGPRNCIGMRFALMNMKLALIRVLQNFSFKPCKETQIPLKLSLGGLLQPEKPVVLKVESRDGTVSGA
CYP2D6, sequence (P10635 whole entry): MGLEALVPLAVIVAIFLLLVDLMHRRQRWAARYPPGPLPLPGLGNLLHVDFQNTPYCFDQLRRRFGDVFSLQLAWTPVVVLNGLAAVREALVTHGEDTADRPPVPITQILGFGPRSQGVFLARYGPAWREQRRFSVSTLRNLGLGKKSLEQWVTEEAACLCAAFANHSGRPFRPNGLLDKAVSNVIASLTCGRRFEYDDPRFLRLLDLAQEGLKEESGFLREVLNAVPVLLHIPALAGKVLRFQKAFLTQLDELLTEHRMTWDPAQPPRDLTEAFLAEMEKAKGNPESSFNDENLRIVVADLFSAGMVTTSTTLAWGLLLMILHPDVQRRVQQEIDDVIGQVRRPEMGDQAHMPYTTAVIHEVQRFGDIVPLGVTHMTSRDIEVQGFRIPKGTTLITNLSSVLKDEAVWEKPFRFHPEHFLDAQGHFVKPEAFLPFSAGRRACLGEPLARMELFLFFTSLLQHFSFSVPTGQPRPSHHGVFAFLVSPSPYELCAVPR

| SMILES | IC50 [1] [nM] | other results |
| --- | --- | --- |
| Cc1nc(CN(C)[C@H]2CCCc3cccnc32)cc(N2CCN(C3CC3)CC2)n1 | 70 |  |
| CN1CCN(c2cc(CN(C)C3CCCc4cccnc43)nc(-c3ccccc3)n2)CC1 (racemic) | 2890 |  |
| CN1CCN(c2cc(CN(C)C3CCCc4cccnc43)nc(-c3cnn(C)c3)n2)CC1 (racemic) | 1290 |  |
| CCN1CCN(c2cc(CN(C)[C@H]3CCCc4cccnc43)nc(C)n2)CC1 | 10 |  |
| CN1CCN(c2cc(CN(C)C3CCCc4cccnc43)nc(N(C)CCO)n2)CC1 (racemic) | 792 |  |
| Cc1nc(CN(C)[C@H]2CCCc3cccnc32)cc(N2CCC(N3CCOCC3)CC2)n1 | 101 |  |
| COc1nc(CN(C)C2CCCc3cccnc32)cc(N2CCN(C)CC2)n1 (racemic) | 25 |  |
| Cc1nc(CN(C)[C@H]2CCCc3cccnc32)cc(N2CCN3CCC[C@@H]3C2)n1 | 30 |  |
| CN1CCN(c2cc(CN(C)C3CCCc4cccnc43)nc(C3CC3)n2)CC1 (racemic) | 23 |  |
| CN1CCN(c2cc(CN(C)C3CCCc4cccnc43)nc(N(C)C)n2)CC1 (racemic) | > 10000 |  |
| Cc1nc(CN(C)C2CCCc3cccnc32)cc(N2CCN(C)CC2)n1 (racemic) | 12 |  |
| CCOc1nc(CN(C)C2CCCc3cccnc32)cc(N2CCN(C)CC2)n1 (racemic) | 78 |  |
| CC(C)Oc1nc(CN(C)C2CCCc3cccnc32)cc(N2CCN(C)CC2)n1 (racemic) | 151 |  |
| Cc1nc(CN(C)[C@H]2CCCc3cccnc32)cc(N2CCN(C)CC2)n1 | 8.8 | IC50 [2]: 0.02 nM; CLint scaled at 1 µM [3]: 1570 mL/min/kg; Activity [4]: inactive; Activity [5]: Active; fraction unbound [6]: 0.18; Papp A→B at 1.5 h, 10 µM [7]: 27 ×10⁻⁶ cm/s; half-life at 1 µM [8]: 1.6 min; Activity [9]: inactive; Activity [10]: Non-Toxic; IC50 [11]: 8000 nM; efflux ratio at 1.5 h, 10 µM [12]: 0.86; fraction unbound [13]: 0.11; fraction unbound [14]: 0.01; inhibition at 10 min, 10 µM [15]: 48%; Activity [16]: inactive; inhibition at 10 min, 10 µM [17]: 57%; Activity [18]: inactive; Activity [19]: Non-Toxic |
| Cc1nc(CN(C)[C@H]2CCCc3cccnc32)cc(N2C[C@@H](C)N(C)[C@@H](C)C2)n1 | 8.3 |  |
| Cc1nc(CN(C)C2CCCc3cccnc32)c(F)c(N2CCN(C)CC2)n1 (racemic) | 12 |  |
| CC(C)Nc1nc(CN(C)C2CCCc3cccnc32)cc(N2CCN(C)CC2)n1 (racemic) | 930 |  |
| CN1CCN(c2cc(CN(C)C3CCCc4cccnc43)nc(N3CCOCC3)n2)CC1 (racemic) | 2440 |  |
| Cc1nc(CN(C)[C@H]2CCCc3cccnc32)cc(N2CCN3CCC[C@H]3C2)n1 | 18 |  |

| SMILES | IC50 [1] [nM] | other results |
| --- | --- | --- |
| CC(C)c1nc(CN(C)C2CCCc3cccnc32)cc(N2CCN(C)CC2)n1 (racemic) | 256 |  |
| Cc1nc(CN(C)[C@H]2CCCc3cccnc32)cc(N2CCN(C3COC3)CC2)n1 | 130 |  |
| Cc1nc(CN(C)[C@H]2CCCc3cccnc32)cc(N2CCC(N3CCN(C)CC3)CC2)n1 | 96 |  |
| Cc1nc(CN(C)[C@H]2CCCc3cccnc32)cc(N2CCN(C)C[C@H]2C)n1 | 21 |  |
| Cc1nc(CN(C)[C@H]2CCCc3cccnc32)cc(NCCCN2CCOCC2)n1 | 36 |  |
| Cc1nc(CN(C)C2CCCc3cccnc32)c(C#N)c(N2CCN(C)CC2)n1 (racemic) | 33 |  |
| CCc1nc(CN(C)C2CCCc3cccnc32)cc(N2CCN(C)CC2)n1 (racemic) | 25 |  |
| CN1CCN(c2cc(CN(C)C3CCCc4cccnc43)nc(N)n2)CC1 (racemic) | 23 |  |
| Cc1nc(CN(C)[C@H]2CCCc3cccnc32)cc(NCCN2CCOCC2)n1 | 66 |  |
| CNc1nc(CN(C)C2CCCc3cccnc32)cc(N2CCN(C)CC2)n1 (racemic) | 58 |  |
| Cc1nc(CN(C)[C@H]2CCCc3cccnc32)cc(N(C)CCO)n1 | > 10000 |  |
| CN1CCN(c2cc(CN(C)C3CCCc4cccnc43)nc(N3CCCC3)n2)CC1 (racemic) | > 10000 |  |
| Cc1nc(CN(C)[C@H]2CCCc3cccnc32)cc(N2CCN(C)C[C@@H]2C)n1 | 14 |  |
| Cc1nc(CN(C)[C@H]2CCCc3cccnc32)cc(N2CCN(C)[C@H](C)C2)n1 | 8.3 |  |
| Cc1nc(CN(C)[C@H]2CCCc3cccnc32)cc(N2CCN(C)[C@@H](C)C2)n1 | 14 |  |
| Cc1nc(CN(CC2CC2)C2CCCc3cccnc32)cc(N2CCN(C)CC2)n1 (racemic) | 51 |  |
| CCN(Cc1cc(N2CCN(C)CC2)nc(C)n1)C1CCCc2cccnc21 (racemic) | 17 |  |
| CN1CCN(c2cc(CN(C)[C@H]3CCCc4cccnc43)nc(C(F)(F)F)n2)CC1 | 293 |  |
| CCNc1nc(CN(C)C2CCCc3cccnc32)cc(N2CCN(C)CC2)n1 (racemic) | 105 |  |
